ChEMBL document CHEMBL2401724, “Synthesis and structure--activity relationships of N²-alkylated quaternary β-carbolines as novel antitumor agents” (Eur J Med Chem, 2013)

Tests used:
769-P = assay: Cytotoxicity against human 769-P cells by MTT assay; assay type: functional, cell-based
Method in brief: (§1)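 Cell lines were cultured in 96-well microtitre plates at 37 °C in humidified 5% CO₂. Compounds were dissolved in DMSO, at ≤2% (v/v) final in the growth medium. Viability was read by MTT staining, expressed relative to untreated cells.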

CWR22R = assay: Cytotoxicity against human 22Rv1 cells by MTT assay; assay type: functional, cell-based; method in brief: as §1
HT-29 = assay: Cytotoxicity against human HT-29 cells by MTT assay; assay type: functional, cell-based; method in brief: as §1
MCF7 = assay: Cytotoxicity against human MCF7 cells by MTT assay; assay type: functional, cell-based; method in brief: as §1
[1] = Cytotoxicity against human ECA109 cells by MTT assay; assay type: functional, cell-based; conditions: ECa-109; method in brief: as §1
SK-OV-3 = assay: Cytotoxicity against human SKOV3 cells by MTT assay; assay type: functional, cell-based; method in brief: as §1
A-375 = assay: Cytotoxicity against human A375 cells by MTT assay; assay type: functional, cell-based; method in brief: as §1
[2] = Acute toxicity in ip dosed C57BL/6 mouse after 14 days; assay type: organism-based; conditions: in vivo
Method in brief: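 C57BL/6 mice (9–12 weeks, 18–22 g), single i.p. dose; watched continuously for 2 h, intermittently over 24 h, then occasionally to day 14 for behaviour, deaths and delayed effects. Survivors killed at day 14; heart, liver, kidneys inspected macroscopically, early deaths also examined. LD50 derived graphically.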

[3] = Antitumor activity against mouse Sarcoma 180 cells allografted in mouse assessed as tumor growth inhibition at 6 mg/kg, ip qd administered for 7 days measured after 21 days relative to control; assay type: functional; conditions: Sarcoma-180, ip, route intraperitoneal, read-out: TGI
Method in brief: (§2)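 Tumour cells (S180 sarcoma or Lewis lung) were first grown in mice for 7 days, then harvested. Viable cells (2 × 10⁶/mouse) were injected s.c. into the armpit. Groups of 10 female mice received the compound i.p. once daily for 7 consecutive days, starting 24 h after inoculation. Cyclophosphamide 30 mg/kg served as positive control and vehicle as negative control. Body weights were taken every 3 days. Mice were killed on day 21 post-inoculation, and tumours were excised and weighed to calculate the inhibition rate versus control.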

HepG2 = assay: Cytotoxicity against human HepG2 cells by MTT assay; assay type: functional, cell-based; method in brief: as §1
BGC-823 = assay: Cytotoxicity against human BGC823 cells by MTT assay; assay type: functional, cell-based; method in brief: as §1
[4] = Cytotoxicity against mouse LLC cells by MTT assay; assay type: functional, cell-based; conditions: Lewis lung carcinoma; method in brief: as §1
[5] = test system: Lewis lung carcinoma cell line; assay: Antitumor activity against mouse LLC cells allografted in mouse assessed as tumor growth inhibition at 0.5 mg/kg, ip qd administered for 7 days measured after 21 days relative to control; assay type: functional; conditions: route intraperitoneal, read-out: TGI; method in brief: as §2
[6] = Antitumor activity against mouse Sarcoma 180 cells allografted in mouse assessed as tumor growth inhibition at 0.5 mg/kg, ip qd administered for 7 days measured after 21 days relative to control; assay type: functional; conditions: Sarcoma-180, ip, route intraperitoneal, read-out: TGI; method in brief: as §2
[7] = Antitumor activity against mouse Sarcoma 180 cells allografted in mouse assessed as tumor growth inhibition at 1.25 mg/kg, ip qd administered for 7 days measured after 21 days relative to control; assay type: functional; conditions: Sarcoma-180, ip, route intraperitoneal, read-out: TGI; method in brief: as §2
[8] = test system: Lewis lung carcinoma cell line; assay: Antitumor activity against mouse LLC cells allografted in mouse assessed as tumor growth inhibition at 1.25 mg/kg, ip qd administered for 7 days measured after 21 days relative to control; assay type: functional; conditions: route intraperitoneal, read-out: TGI; method in brief: as §2
[9] = test system: Lewis lung carcinoma cell line; assay: Antitumor activity against mouse LLC cells allografted in mouse assessed as tumor growth inhibition at 30 mg/kg, ip qd administered for 7 days measured after 21 days relative to control; conditions: read-out: TGI
[10] = Antitumor activity against mouse Sarcoma 180 cells allografted in mouse assessed as tumor growth inhibition at 30 mg/kg, ip qd administered for 7 days measured after 21 days relative to control; conditions: Sarcoma-180, ip, read-out: TGI

Compound | IC50 (769-P) [µM] | IC50 (CWR22R) [µM] | IC50 (HT-29) [µM] | IC50 (MCF7) [µM] | IC50 [1] [µM] | IC50 (SK-OV-3) [µM] | IC50 (A-375) [µM] | LD50 at 336 h [2] [mg/kg] | inhibition in vivo at 6 mg/kg [3] [%] | IC50 (HepG2) [µM] | IC50 (BGC-823) [µM] | IC50 [4] [µM] | inhibition in vivo at 0.5 mg/kg [5] [%] | inhibition in vivo at 0.5 mg/kg [6] [%] | inhibition in vivo at 1.25 mg/kg [7] [%] | inhibition in vivo at 1.25 mg/kg [8] [%] | inhibition in vivo at 30 mg/kg [9] [%] | inhibition in vivo at 30 mg/kg [10] [%]
Clc1cccc(C[n+]2ccc3c4ccccc4n(CCCc4ccccc4)c3c2)c1.[Br-] | 21.9 | 9.7 | 16.5 | 14.3 | 7.9 | 13.8 | 24.6 | 30 | 43.5 | 19 | 9.8 | 6.5 | – | – | – | – | – | –
O=[N+]([O-])c1ccc(C[n+]2ccc3c4ccccc4n(CCCc4ccccc4)c3c2)cc1 | 8.3 | 5.6 | 12.6 | 24.5 | 7.6 | 17.4 | 12.3 | – | – | 19.9 | 39.7 | 2.2 | – | – | – | – | – | –
c1ccc(CCCn2c3ccccc3c3cc[n+](CCc4ccccc4)cc32)cc1 | 14 | 4 | 3.3 | 12.5 | 8.1 | 8.4 | 12.2 | – | – | 14 | 10.4 | < 2 | – | – | – | – | – | –
c1ccc(CCCn2c3ccccc3c3cc[n+](CCCc4ccccc4)cc32)cc1 | 3.3 | 4.9 | 3.4 | 3.7 | 5.3 | 10.8 | 3.2 | – | – | 4 | 9.4 | < 2 | – | – | – | – | – | –
Cc1c2c(cc[n+]1Cc1ccccc1)c1ccccc1n2CCCc1ccccc1.[Br-] | 5.3 | 1.8 | 14.6 | 7 | 6.8 | 7.6 | 8.5 | 2.5 | – | 5.8 | 6.9 | < 2 | 33.1 | 51 | – | – | – | –
c1ccc(CCCn2c3ccccc3c3cc[n+](Cc4ccccc4)c(-c4ccccc4)c32)cc1 | 3 | 3.7 | 10.8 | 3.7 | 5.1 | < 2 | 5.9 | – | – | 4.8 | < 2 | < 2 | – | – | – | – | – | –
COc1ccc(-c2c3c(cc[n+]2Cc2ccccc2)c2ccccc2n3CCCc2ccccc2)cc1.[Br-] | < 2 | 1.8 | 2.4 | 2.2 | 12.3 | 5.2 | < 2 | 6.25 | – | 3.3 | 3.2 | < 2 | – | – | 41.4 | 23.9 | – | –
c1ccc(CCCn2c3ccccc3c3cc[n+](Cc4ccccc4)c(-c4ccsc4)c32)cc1 | 14.6 | 8.4 | 31.3 | 29.2 | 27.2 | 14.6 | 27.9 | – | – | 36.7 | 4 | 3.1 | – | – | – | – | – | –
Cn1c2ccccc2c2cc[n+](Cc3ccccc3)cc21 | 22.5 | 8.4 | 59.1 | > 100 | 95.9 | 55.2 | 37.3 | – | – | > 100 | 13.2 | 8.4 | – | – | – | – | – | –
CCn1c2ccccc2c2cc[n+](Cc3ccccc3)cc21 | 38.5 | 5.6 | > 100 | > 100 | 36.7 | 27.6 | 54.3 | – | – | > 100 | > 100 | 5.1 | – | – | – | – | – | –
CC(C)n1c2ccccc2c2cc[n+](Cc3ccccc3)cc21 | 30.8 | 3.6 | > 100 | 54.8 | 7.6 | 6.6 | 24.5 | – | – | 58.7 | 61.5 | < 2 | – | – | – | – | – | –
C=CCn1c2ccccc2c2cc[n+](Cc3ccccc3)cc21 | 21.9 | < 2 | > 100 | 72.6 | 21.4 | 12.6 | 11.3 | – | – | 67.8 | > 100 | 4.6 | – | – | – | – | – | –
CCCCn1c2ccccc2c2cc[n+](Cc3ccccc3)cc21 | 19.8 | < 2 | 83.8 | 34.1 | 8.6 | 4.7 | 19.6 | – | – | 29 | 68.1 | < 2 | – | – | – | – | – | –
CC(C)Cn1c2ccccc2c2cc[n+](Cc3ccccc3)cc21 | 11.6 | 9.6 | 87.7 | 39.2 | 35.7 | 27.7 | 28.4 | – | – | 36.6 | 60.7 | 8 | – | – | – | – | – | –
CCCCCCn1c2ccccc2c2cc[n+](Cc3ccccc3)cc21 | 2.7 | < 2 | 16 | 11.1 | 13.9 | 7.3 | 6.8 | – | – | 13.9 | 5.2 | < 2 | – | – | – | – | – | –
CCCCCCCCn1c2ccccc2c2cc[n+](Cc3ccccc3)cc21 | < 2 | 2.9 | 10.9 | 4.1 | 5.1 | 3.2 | 3.1 | – | – | 6.5 | 2.5 | < 2 | – | – | – | – | – | –
Fc1ccc(Cn2c3ccccc3c3cc[n+](Cc4ccccc4)cc32)cc1 | 6 | 3.5 | 28.9 | 17.8 | 35.4 | 10.5 | 4.7 | – | – | 23.4 | 6.3 | < 2 | – | – | – | – | – | –
Clc1cccc(Cn2c3ccccc3c3cc[n+](Cc4ccccc4)cc32)c1 | 3.5 | 4.2 | 26.9 | 20.3 | 23.3 | 7.9 | 7 | – | – | 16.5 | 20.3 | < 2 | – | – | – | – | – | –
COc1ccc(Cn2c3ccccc3c3cc[n+](Cc4ccccc4)cc32)cc1.[Br-] | 7.6 | 4.8 | 19.2 | 18.7 | 54.3 | 19.9 | 9.5 | 19.5 | – | 15.9 | 17.8 | 4.2 | – | – | – | – | – | –
C[n+]1ccc2c3ccccc3n(CCCc3ccccc3)c2c1 | 19.9 | 4.3 | 97.3 | 75.6 | 60 | > 100 | 41.5 | – | – | 90.8 | 40.6 | 2.4 | – | – | – | – | – | –
CC[n+]1ccc2c3ccccc3n(CCCc3ccccc3)c2c1 | 34.2 | 2.5 | 54.2 | 98.7 | 55.5 | > 100 | 45.1 | – | – | 92.1 | 88 | 4.3 | – | – | – | – | – | –
CCCC[n+]1ccc2c3ccccc3n(CCCc3ccccc3)c2c1 | 13.4 | 3.4 | 62.7 | 38.7 | 41.5 | 15.8 | 12.2 | – | – | 45.5 | 15.4 | < 2 | – | – | – | – | – | –
CCCCCC[n+]1ccc2c3ccccc3n(CCCc3ccccc3)c2c1 | 2.5 | 2.2 | 2.3 | 3.9 | 2.5 | < 2 | 2.9 | – | – | 4.3 | 2.3 | < 2 | – | – | – | – | – | –
CCCCCCCC[n+]1ccc2c3ccccc3n(CCCc3ccccc3)c2c1 | < 2 | 4.3 | 18.6 | 2.9 | 22.8 | 5.9 | < 2 | – | – | 4.7 | 7.4 | < 2 | – | – | – | – | – | –
CCCCCCCCCC[n+]1ccc2c3ccccc3n(CCCc3ccccc3)c2c1 | < 2 | 6.9 | 31.3 | < 2 | 23.2 | 57 | < 2 | – | – | < 2 | 57 | 15.7 | – | – | – | – | – | –
O=P1(N(CCCl)CCCl)NCCCO1 (stereo unspecified) [CYCLOPHOSPHAMIDE ANHYDROUS] | – | – | – | – | – | – | – | – | – | – | – | – | – | – | – | – | 87.3 | 85.6
